Laboratory results reported in ChEMBL document CHEMBL4406825, “Design, synthesis and preliminary bioactivity evaluations of 8-hydroxyquinoline derivatives as matrix metalloproteinase (MMP) inhibitors” (Eur J Med Chem, 2019).
Activity calls are given as the source filed them. The rule behind the calls is not given here.

Experiments:
[1] = target: T1, Matrix metalloproteinase-9 (Homo sapiens, UniProt P14780); experiment: Inhibition of recombinant human MMP9 at 25 uM using thiopeptide as substrate preincubated for 30 mins followed by substrate addition and measured every min for 20 mins by colorimetric assay relative to control
T1 sequence (P14780 whole entry): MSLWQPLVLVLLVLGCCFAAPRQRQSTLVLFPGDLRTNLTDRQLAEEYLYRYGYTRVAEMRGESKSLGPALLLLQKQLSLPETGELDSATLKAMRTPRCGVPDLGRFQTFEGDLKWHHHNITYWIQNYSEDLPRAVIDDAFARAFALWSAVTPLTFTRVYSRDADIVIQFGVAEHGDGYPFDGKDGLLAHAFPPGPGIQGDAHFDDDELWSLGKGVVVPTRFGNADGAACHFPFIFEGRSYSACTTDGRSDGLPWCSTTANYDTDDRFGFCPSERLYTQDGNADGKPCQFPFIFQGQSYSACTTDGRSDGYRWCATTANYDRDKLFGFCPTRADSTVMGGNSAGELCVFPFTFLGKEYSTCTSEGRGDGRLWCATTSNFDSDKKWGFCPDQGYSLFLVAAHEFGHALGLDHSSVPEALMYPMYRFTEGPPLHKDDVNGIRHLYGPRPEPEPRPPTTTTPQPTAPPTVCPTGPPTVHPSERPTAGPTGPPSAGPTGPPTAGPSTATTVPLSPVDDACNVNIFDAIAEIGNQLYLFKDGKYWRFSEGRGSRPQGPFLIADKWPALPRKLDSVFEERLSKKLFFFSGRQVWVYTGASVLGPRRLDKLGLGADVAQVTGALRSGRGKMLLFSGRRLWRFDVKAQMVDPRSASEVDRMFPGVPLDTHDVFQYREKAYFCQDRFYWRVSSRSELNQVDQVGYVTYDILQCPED

[2] = target: T1, Matrix metalloproteinase-9; experiment: Inhibition of recombinant human MMP9 using thiopeptide as substrate preincubated for 30 mins followed by substrate addition and measured every min for 20 mins by colorimetric assay
[3] = target: MMP-2/MMP-9 (Homo sapiens) (UniProt P08253+P14780); experiment: Selectivity ratio of IC50 for inhibition of recombinant human MMP9 to IC50 for inhibition of recombinant human MMP2
[4] = target: T1, Matrix metalloproteinase-9; experiment: Inhibition of recombinant human MMP9 at 10 uM using thiopeptide as substrate preincubated for 30 mins followed by substrate addition and measured every min for 20 mins by colorimetric assay relative to control
How it was run: (§1)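 Colorimetric kit assay: human recombinant enzyme plus inhibitor in assay buffer for 30 min at 37 °C, then chromogenic MMP substrate added; A412 recorded each minute over 20 min. Enzyme-free blanks and inhibitor-free controls included.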

[5] = target: T1, Matrix metalloproteinase-9; experiment: Inhibition of recombinant human MMP9 at 50 uM using thiopeptide as substrate preincubated for 30 mins followed by substrate addition and measured every min for 20 mins by colorimetric assay relative to control
[6] = target: T2, 72 kDa type IV collagenase (Homo sapiens, UniProt P08253); experiment: Inhibition of recombinant human MMP2 using thiopeptide as substrate preincubated for 30 mins followed by substrate addition and measured every mins for 20 min by colorimetric assay
Target sequence in this assay (P08253 whole entry): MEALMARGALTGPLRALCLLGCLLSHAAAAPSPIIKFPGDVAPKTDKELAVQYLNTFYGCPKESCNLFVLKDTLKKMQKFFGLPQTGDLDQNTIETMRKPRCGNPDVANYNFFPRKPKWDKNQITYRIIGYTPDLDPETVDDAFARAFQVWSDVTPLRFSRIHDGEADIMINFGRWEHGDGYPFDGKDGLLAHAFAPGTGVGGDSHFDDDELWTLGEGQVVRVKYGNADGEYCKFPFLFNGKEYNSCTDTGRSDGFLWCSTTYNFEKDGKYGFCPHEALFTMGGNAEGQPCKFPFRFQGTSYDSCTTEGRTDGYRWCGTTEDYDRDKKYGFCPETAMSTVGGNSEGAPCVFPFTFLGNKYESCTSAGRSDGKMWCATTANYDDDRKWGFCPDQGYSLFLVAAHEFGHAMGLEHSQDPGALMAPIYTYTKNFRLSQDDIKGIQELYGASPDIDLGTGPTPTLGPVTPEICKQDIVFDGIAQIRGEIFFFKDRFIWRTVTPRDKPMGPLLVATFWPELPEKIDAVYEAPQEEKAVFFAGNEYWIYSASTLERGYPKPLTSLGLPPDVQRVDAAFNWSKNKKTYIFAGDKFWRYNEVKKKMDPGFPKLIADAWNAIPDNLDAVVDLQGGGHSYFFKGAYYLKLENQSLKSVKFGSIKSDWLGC

[7] = target: T2, 72 kDa type IV collagenase; experiment: Inhibition of recombinant human MMP2 at 10 uM using thiopeptide as substrate preincubated for 30 mins followed by substrate addition and measured every min for 20 mins by colorimetric assay relative to control; how it was run: as §1
Target sequence in this assay (P08253 110-660 limits assumed): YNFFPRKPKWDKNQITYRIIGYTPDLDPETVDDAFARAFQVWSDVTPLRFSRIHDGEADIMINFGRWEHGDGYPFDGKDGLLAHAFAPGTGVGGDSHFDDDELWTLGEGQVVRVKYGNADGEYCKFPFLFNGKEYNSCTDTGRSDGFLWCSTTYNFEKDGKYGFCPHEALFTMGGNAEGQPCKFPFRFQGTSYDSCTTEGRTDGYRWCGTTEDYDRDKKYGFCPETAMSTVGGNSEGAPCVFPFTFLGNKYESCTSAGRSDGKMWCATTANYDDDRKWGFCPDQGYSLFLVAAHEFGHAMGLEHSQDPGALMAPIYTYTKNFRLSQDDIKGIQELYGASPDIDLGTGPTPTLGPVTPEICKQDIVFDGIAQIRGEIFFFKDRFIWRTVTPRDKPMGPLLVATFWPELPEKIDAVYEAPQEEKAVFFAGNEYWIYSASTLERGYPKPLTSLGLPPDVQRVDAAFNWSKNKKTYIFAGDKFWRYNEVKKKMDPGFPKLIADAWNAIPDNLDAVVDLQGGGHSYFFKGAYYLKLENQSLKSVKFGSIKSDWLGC

HUVEC [8] = experiment: Antiangiogenic activity in HUVEC assessed as inhibition of tuber formation at 10 uM incubated for 24 hrs by matrigel-based inverted microscopy; format: functional, cell-based; details: Homo sapiens
How it was run: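 HUVEC treated with compound for 24 h in serum-free RPMI1640, harvested and layered onto undiluted matrigel polymerized 2 h at 37°C; after 6 h cell organization examined by inverted microscope, with mesh number counted as the angiogenesis read-out. Tested at 10 µM.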

[9] = target: T2, 72 kDa type IV collagenase; experiment: Inhibition of MMP2 in human A549 cells assessed as decrease in gelatin digestion incubated for 24 hrs by coomassie brilliant blue staining-based zymographic assay; format: cell-based
How it was run: (§2)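 A549 cells treated 24 h at 1, 5, 10 µM; culture supernatants electrophoresed on gelatin-containing SDS-PAGE, gels washed three times in 0.25% triton, then incubated 48 h at 37°C in 50 mM Tris-HCl pH 7.5 with 0.15 M NaCl, 5 mM CaCl2, 0.05% NaN3 to reveal gelatinolytic activity.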
Target sequence in this assay (P08253 110-660 limits assumed): as above

A549 [10] = experiment: Induction of apoptosis in human A549 cells assessed as viable cells at 10 uM incubated for 48 hrs by annexin V FITC and propidium iodide based flow cytometry (reference value: 94.7 %); format: functional; details: A549, 48 h, read-out: Activity
How it was run: (§3)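 A549 cells (1×10^5 cells/mL) treated 48 h at 0, 1, 5 or 10 µM; harvested, washed in cold PBS, resuspended in binding buffer with annexin V-FITC and PI, 15 min at room temperature in the dark, then analysed by flow cytometry.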

A549 [11] = experiment: Induction of apoptosis in human A549 cells assessed as early apoptotic cells at 5 uM incubated for 48 hrs by annexin V FITC and propidium iodide based flow cytometry (reference value: 2.15 %); format: functional; how it was run: as §3
HL-60 = experiment: Antiproliferative activity against human HL60 cells assessed as reduction in cell viability incubated for 48 hrs by MTT assay; format: functional, cell-based; details: HL-60, 48 h
How it was run: (§4)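 Cells grown in RPMI1640 with 10% FBS at 37°C, 5% CO2; seeded at 4000-5000 cells/well for 8 h, then exposed to a range of compound concentrations for 48 h. MTT added for 4 h, formazan dissolved in DMSO, absorbance at 570 nm; IC50 calculated from inhibition ratios.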

A549 [12] = experiment: Down regulation of MMP9 expression in human A549 cells incubated for 24 hrs by Western blot analysis; format: functional, cell-based
How it was run: (§5)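 A549 cells treated 24 h at 1, 5 and 10 µM; lysates run on SDS-PAGE, transferred to PVDF, blocked in 10% dry milk/TBST, probed with rabbit anti-MMP-2, anti-MMP-9 or anti-GAPDH, then secondary antibodies and imaged.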

MCF7 = experiment: Antiproliferative activity against human MCF7 cells assessed as reduction in cell viability incubated for 48 hrs by MTT assay; format: functional, cell-based; details: MCF7, 48 h; how it was run: as §4
A549 [13] = experiment: Induction of apoptosis in human A549 cells assessed as early apoptotic cells at 1 uM incubated for 48 hrs by annexin V FITC and propidium iodide based flow cytometry (reference value: 2.15 %); format: functional; how it was run: as §3
A549 [14] = experiment: Induction of apoptosis in human A549 cells assessed as viable cells at 1 uM incubated for 48 hrs by annexin V FITC and propidium iodide based flow cytometry (reference value: 94.7 %); format: functional; details: A549, 48 h, read-out: Activity; how it was run: as §3
A549 [15] = experiment: Induction of apoptosis in human A549 cells assessed as necrotic cells at 10 uM incubated for 48 hrs by annexin V FITC and propidium iodide based flow cytometry (reference value: 0.02 %); format: functional; how it was run: as §3
A549 [16] = experiment: Induction of apoptosis in human A549 cells assessed as late apoptotic cells at 5 uM incubated for 48 hrs by annexin V FITC and propidium iodide based flow cytometry (reference value: 3.11 %); format: functional; how it was run: as §3
HUVEC [17] = experiment: Cytotoxicity against HUVEC assessed as reduction in cell viability incubated for 48 hrs by MTT assay; format: cell-based; details: Homo sapiens; how it was run: as §4
A549 [18] = experiment: Induction of apoptosis in human A549 cells assessed as necrotic cells at 1 uM incubated for 48 hrs by annexin V FITC and propidium iodide based flow cytometry (reference value: 0.02 %); format: functional; how it was run: as §3
A549 [19] = experiment: Inhibition of cell migration in human A549 cells incubated for 24 hrs by crystal violet staining based transwell migration assay; format: functional
How it was run: (§6)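 A549 cells pretreated 24 h with compound (1, 5, 10 µM), harvested into serum-free RPMI1640; 30,000 cells placed in upper transwell chamber, lower chamber RPMI1640 + 10% FBS as chemoattractant. Migration 24 h at 37°C, 5% CO2; cells fixed MeOH/acetic acid (3:1), upper side wiped, underside stained 0.1% crystal violet and counted. Three repeats, mean ± SEM.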

A549 [20] = experiment: Induction of apoptosis in human A549 cells assessed as late apoptotic cells at 1 uM incubated for 48 hrs by annexin V FITC and propidium iodide based flow cytometry (reference value: 3.11 %); format: functional; how it was run: as §3
A549 [21] = experiment: Down regulation of MMP2 expression in human A549 cells incubated for 24 hrs by Western blot analysis; format: functional, cell-based; how it was run: as §5
A549 [22] = experiment: Inhibition of cell invasion in human A549 cells incubated for 24 hrs by crystal violet staining based matrigel migration assay; format: functional
How it was run: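 As the migration setup but membrane precoated with matrigel (1:10 diluted) for 2 h at 37°C: A549 pretreated 24 h at 1, 5, 10 µM, 30,000 cells in serum-free medium above, 10% FBS below, 24 h, then fixing, 0.1% crystal violet staining and counting. Three repeats, mean ± SEM.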

A549 [23] = experiment: Induction of apoptosis in human A549 cells assessed as necrotic cells at 5 uM incubated for 48 hrs by annexin V FITC and propidium iodide based flow cytometry (reference value: 0.02 %); format: functional; how it was run: as §3
PC-3 = experiment: Antiproliferative activity against human PC3 cells assessed as reduction in cell viability incubated for 48 hrs by MTT assay; format: functional, cell-based; details: PC-3, 48 h; how it was run: as §4
A549 [24] = experiment: Induction of apoptosis in human A549 cells assessed as late apoptotic cells at 10 uM incubated for 48 hrs by annexin V FITC and propidium iodide based flow cytometry (reference value: 3.11 %); format: functional; how it was run: as §3
A549 [25] = experiment: Antiproliferative activity against human A549 cells assessed as reduction in cell viability incubated for 48 hrs by MTT assay; format: functional, cell-based; details: A549, 48 h; how it was run: as §4
KG-1 = experiment: Antiproliferative activity against human KG1 cells assessed as reduction in cell viability incubated for 48 hrs by MTT assay; format: functional, cell-based; details: KG-1, 48 h; how it was run: as §4
A549 [26] = experiment: Induction of apoptosis in human A549 cells assessed as early apoptotic cells at 10 uM incubated for 48 hrs by annexin V FITC and propidium iodide based flow cytometry (reference value: 2.15 %); format: functional; how it was run: as §3
K562 = experiment: Antiproliferative activity against human K562 cells assessed as reduction in cell viability incubated for 48 hrs by MTT assay; format: functional, cell-based; details: K562, 48 h; how it was run: as §4
A549 [27] = experiment: Induction of apoptosis in human A549 cells assessed as viable cells at 5 uM incubated for 48 hrs by annexin V FITC and propidium iodide based flow cytometry (reference value: 94.7 %); format: functional; details: A549, 48 h, read-out: Activity; how it was run: as §3
[28] = target: T1, Matrix metalloproteinase-9; experiment: Inhibition of MMP9 in human A549 cells assessed as decrease in gelatin digestion incubated for 24 hrs by coomassie brilliant blue staining-based zymographic assay; format: cell-based; how it was run: as §2
A549 [29] = experiment: Inhibition of cell migration in human A549 cells at 1 to 10 uM incubated for 24 hrs by crystal violet staining based transwell migration assay; format: functional; how it was run: as §6

Row | Structure (SMILES) | inhibition [1] [%] | IC50 [2] [µM] | Ratio IC50 [3] | inhibition [4] [%] | inhibition [5] [%] | IC50 [6] [µM] | inhibition [7] [%] | inhibition (HUVEC [8]) | inhibition [9] | viability at 10 µM (A549 [10]) [%] | Activity (A549 [11]) [%] | IC50 (HL-60) [µM] | Activity (A549 [12]) | IC50 (MCF7) [µM] | Activity (A549 [13]) [%] | viability at 1 µM (A549 [14]) [%] | Activity (A549 [15]) [%] | Activity (A549 [16]) [%] | IC50 (HUVEC [17]) [µM] | Activity (A549 [18]) [%] | further results
1 | CN(CCCCC(=O)Nc1ccc(O)c2ncccc12)c1ccccc1 | 15 | > 10 | > 7 | 22.2 | 35 | 7.5 | 57.5 | – | – | – | – | – | – | – | – | – | – | – | – | – | –
2 | O=C(CCCCCNCc1cc(Cl)c2cccnc2c1O)Nc1ccccc1 | – | 0.66 | – | 100 | – | 0.7 | 100 | Active | Dose-dependent effect | 72.3 | 17.1 | 1.8 | Dose-dependent effect | 4.6 | 16.4 | 75.8 | 0.14 | 9.75 | > 50 | 0.031 | inhibition (A549 [19]): Dose-dependent effect; Activity (A549 [20]): 7.81%; Activity (A549 [21]): Dose-dependent effect; inhibition (A549 [22]): Dose-dependent effect; Activity (A549 [23]): 0.029%; IC50 (PC-3): 8.3 µM; Activity (A549 [24]): 6.54%; IC50 (A549 [25]): 11 µM; IC50 (KG-1): 2.3 µM; Activity (A549 [26]): 21%; IC50 (K562): 2.3 µM; viability at 5 µM (A549 [27]): 73.1%; inhibition [28]: Dose-dependent effect
3 | CN(CCCCCC(=O)Nc1ccc(O)c2ncccc12)c1ccccc1 | 22 | > 10 | > 7 | 35.3 | 26 | 6.2 | 59.5 | – | – | – | – | – | – | – | – | – | – | – | – | – | –
4 | Cc1[nH]c2ccccc2c1CCNC(=O)CCCNCc1cc(Cl)c2cccnc2c1O | – | 1.3 | – | 100 | – | 0.81 | 68.8 | Active | Dose-dependent effect | 62.5 | 29.4 | 4 | Dose-dependent effect | 7.8 | 16 | 74.9 | 0.46 | 6.17 | > 50 | 0 | Activity (A549 [20]): 9.15%; Activity (A549 [21]): Dose-dependent effect; inhibition (A549 [22]): Dose-dependent effect; Activity (A549 [23]): 0.027%; IC50 (PC-3): 22 µM; Activity (A549 [24]): 4.97%; IC50 (A549 [25]): 6.4 µM; IC50 (KG-1): 0.69 µM; Activity (A549 [26]): 32.5%; IC50 (K562): 1.8 µM; inhibition (A549 [29]): Active; viability at 5 µM (A549 [27]): 64.4%; inhibition [28]: Dose-dependent effect
